Source: ChEMBL document CHEMBL4130637, “25 S-Adamantyl-23-yne-26,27-dinor-1α,25-dihydroxyvitamin D3: Synthesis, Tissue Selective Biological Activities, and X-ray Crystal Structural Analysis of Its Vitamin D Receptor Complex” (J Med Chem, 2018)
Activity calls are given as the source filed them. No cut-off for these calls is given here.

Legend:
[1] = biological target: T1, Vitamin D3 receptor (Homo sapiens) (UniProt P11473); assay: Transactivation of VDR (unknown origin) expressed in HEK293 cells harboring TK-Spp X 3-LUC reporter plasmid after 24 hrs by luciferase reporter gene assay relative to 1,25(OH)2D3; format: cell-based
T1 sequence (whole entry): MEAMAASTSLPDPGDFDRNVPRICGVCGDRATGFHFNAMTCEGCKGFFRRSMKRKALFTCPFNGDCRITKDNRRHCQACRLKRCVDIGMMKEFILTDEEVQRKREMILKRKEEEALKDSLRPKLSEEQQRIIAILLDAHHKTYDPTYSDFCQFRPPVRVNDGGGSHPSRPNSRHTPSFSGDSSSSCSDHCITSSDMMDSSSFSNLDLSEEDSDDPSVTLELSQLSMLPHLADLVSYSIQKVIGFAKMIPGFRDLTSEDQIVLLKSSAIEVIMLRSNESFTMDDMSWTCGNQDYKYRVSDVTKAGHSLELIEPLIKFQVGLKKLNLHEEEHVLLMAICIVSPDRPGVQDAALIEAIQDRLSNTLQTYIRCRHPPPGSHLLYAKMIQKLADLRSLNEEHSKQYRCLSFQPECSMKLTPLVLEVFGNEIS
Procedure, shortened: (§1)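 HEK293 cells transfected with pCMX-VDR and TKSpp × 3-LUC reporter. Cells treated with vehicle or ligand at 10-14 M to 10^-8 M for 24 h, then harvested. Luciferase activity assayed alongside β-galactosidase activity.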

[2] = biological target: T1, Vitamin D3 receptor (Homo sapiens); assay: Displacement of [26,27-Methyl-3H]-1,25(OH)2D3 from recombinant human GST-tagged VDR LBD (140 to 427 residues) expressed in Escherichia coli BL21 preincubated for 30 mins followed by radioligand addition measured after 20 hrs relative to 1,25(OH)2D3
Procedure, shortened: (§2)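 GST-VDR fusion protein incubated with [3H]1,25(OH)2D3 plus unlabeled competitor over a range of concentrations. Values are means ± standard deviations of triplicate assays.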

Vitamin D3 receptor [3] = biological target: T2, Vitamin D3 receptor (Homo sapiens, UniProt P11473); assay: Displacement of [26,27-Methyl-3H]-1,25(OH)2D3 from recombinant human GST-tagged VDR LBD (140 to 427 residues) expressed in Escherichia coli BL21 preincubated for 30 mins followed by radioligand addition measured after 20 hrs; procedure, shortened: as §2
T2 sequence (P11473 whole entry): T1 sequence (whole entry)

[4] = Drug uptake in human MG63 cells at 1 uM after 10 mins by HPLC analysis; format: ADME, cell-based; conditions: mg-63, 10 min
Procedure, shortened: (§3)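 MG63 cells cultured with compound (1 µM) in medium containing 10% FBS. Uptake sampled at 5 and 10 min, stability after 24 h of culture. Compound levels in cells and medium determined by HPLC.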

[5] = biological target: T1, Vitamin D3 receptor (Homo sapiens); assay: Agonist activity at VDR in human SW480 cells assessed as increase in TRPV6 gene expression at 100 nM after 24 hrs by RT-PCR method relative to 1,25(OH)2D3; format: cell-based
Procedure, shortened: (§4)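 Cells treated with ligand at 100 nM for 24 h. mRNA of the target gene measured by reverse transcription and quantitative real-time PCR. Expression given as percentage of that induced by an equal concentration of 1,25(OH)2D3. Significance tested versus vehicle control.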

[6] = biological target: T1, Vitamin D3 receptor (Homo sapiens); assay: Agonist activity at VDR in human MG63 cells assessed as increase in CYP24A1 gene expression at 100 nM after 24 hrs by RT-PCR method relative to 1,25(OH)2D3; format: cell-based; procedure, shortened: as §4
[7] = biological target: T1, Vitamin D3 receptor (Homo sapiens); assay: Agonist activity at VDR in human U937 cells assessed as increase in CAMP gene expression at 100 nM after 24 hrs by RT-PCR method relative to 1,25(OH)2D3; format: cell-based; procedure, shortened: as §4
[8] = biological target: T1, Vitamin D3 receptor (Homo sapiens); assay: Agonist activity at VDR in HEK293 cells assessed as increase in CYP24A1 gene expression at 100 nM after 24 hrs by RT-PCR method relative to 1,25(OH)2D3; format: cell-based; procedure, shortened: as §4
[9] = biological target: T1, Vitamin D3 receptor (Homo sapiens); assay: Agonist activity at VDR in human HaCaT cells assessed as increase in CYP24A1 gene expression at 100 nM after 24 hrs by RT-PCR method relative to 1,25(OH)2D3; format: cell-based; procedure, shortened: as §4
[10] = biological target: T1, Vitamin D3 receptor (Homo sapiens); assay: Agonist activity at VDR in human SW480 cells assessed as increase in CYP24A1 gene expression at 100 nM after 24 hrs by RT-PCR method relative to 1,25(OH)2D3; format: cell-based; procedure, shortened: as §4
[11] = biological target: T1, Vitamin D3 receptor (Homo sapiens); assay: Agonist activity at VDR in human SW480 cells assessed as increase in E-cadherin gene expression at 100 nM after 24 hrs by RT-PCR method relative to 1,25(OH)2D3; format: cell-based; procedure, shortened: as §4
[12] = biological target: T1, Vitamin D3 receptor (Homo sapiens); assay: Agonist activity at VDR in human HaCaT cells assessed as increase in CAMP gene expression at 100 nM after 24 hrs by RT-PCR method relative to 1,25(OH)2D3; format: cell-based; procedure, shortened: as §4
[13] = Drug uptake in human MG63 cells at 1 uM after 5 mins by HPLC analysis; format: ADME, cell-based; conditions: mg-63, 5 min; procedure, shortened: as §3
[14] = biological target: T1, Vitamin D3 receptor (Homo sapiens); assay: Transactivation of VDR (unknown origin) expressed in HEK293 cells harboring TK-Spp X 3-LUC reporter plasmid after 24 hrs by luciferase reporter gene assay relative to control; format: cell-based; procedure, shortened: as §1
[15] = biological target: T1, Vitamin D3 receptor (Homo sapiens); assay: Agonist activity at VDR in human MG63 cells assessed as increase in OCN gene expression at 100 nM after 24 hrs by RT-PCR method relative to 1,25(OH)2D3; format: cell-based; procedure, shortened: as §4
Vitamin D3 receptor [16] = biological target: T2, Vitamin D3 receptor; assay: Transrepression of VP16-tagged VDR (unknown origin) expressed in HEK293 cells harboring pCMX-GAL4-NCoR and MH100(UAS) X 4tk-LUC reporter plasmid assessed as increase in NCoR recruitment by […] reporter gene based mammalian two-hybrid assay; format: cell-based
[17] = Stability in human MG63 cells assessed as parent compound remaining at 1 uM after 24 hrs by HPLC analysis; format: ADME, cell-based, MG-63; conditions: read-out: Stability; procedure, shortened: as §3
Vitamin D3 receptor [18] = biological target: T2, Vitamin D3 receptor; assay: Transactivation of VDR (unknown origin) expressed in HEK293 cells harboring TK-Spp X 3-LUC reporter plasmid after 24 hrs by luciferase reporter gene assay; format: cell-based; procedure, shortened: as §1
Vitamin D3 receptor [19] = biological target: T2, Vitamin D3 receptor; assay: Transactivation of VP16-tagged VDR (unknown origin) expressed in HEK293 cells harboring pCMX-GAL4-RXRalpha and MH100(UAS) X 4tk-LUC reporter plasmid assessed as increase in interaction with RXRalpha by […] reporter gene based mammalian two-hybrid assay; format: cell-based
[20] = biological target: T1, Vitamin D3 receptor (Homo sapiens); assay: Agonist activity at VDR in human U937 cells assessed as increase in CYP24A1 gene expression at 100 nM after 24 hrs by RT-PCR method relative to 1,25(OH)2D3; format: cell-based; procedure, shortened: as §4
Vitamin D3 receptor [21] = biological target: T2, Vitamin D3 receptor; assay: Transactivation of VP16-tagged VDR (unknown origin) expressed in HEK293 cells harboring pCMX-GAL4-SRC-1 and MH100(UAS) X 4tk-LUC reporter plasmid assessed as increase in SRC-1 recruitment by […] reporter gene based mammalian two-hybrid assay; format: cell-based
[22] = Drug degradation in human MG63 cells at 1 uM after 24 hrs by HPLC analysis; format: ADME, cell-based, MG-63; conditions: read-out: Drug degradation; procedure, shortened: as §3

C=C1/C(=C\C=C2/CCC[C@]3(C)[C@@H]([C@H](C)CC#C[C@@H](O)C45CC6CC(CC(C6)C4)C5)CC[C@@H]23)C[C@@H](O)C[C@@H]1O
Emax [1]: 87%
inhibition [2]: 50%
IC50 (Vitamin D3 receptor [3]): 0.24 nM
Drug uptake [4]: 6%
Activity [5]: 22%
Activity [6]: 44%
Activity [7]: 96%
Activity [8]: 160%
Activity [9]: 7%
Activity [10]: 8%
Activity [11]: 12%
Activity [12]: 24%
Drug uptake [13]: 3.1%
Activity [14]: 90%
Activity [15]: 64%
IC50 (Vitamin D3 receptor [16]): 0.09 nM
remaining at 24 h, 1 µM [17]: 49%
EC50 (Vitamin D3 receptor [18]): 0.03 nM
EC50 (Vitamin D3 receptor [19]): > 0.14 nM
Activity [20]: 54%
EC50 (Vitamin D3 receptor [21]): > 1.2 nM

C=C1/C(=C\C=C2/CCC[C@]3(C)[C@@H]([C@H](C)CC#C[C@H](O)C45CC6CC(CC(C6)C4)C5)CC[C@@H]23)C[C@@H](O)C[C@@H]1O
inhibition [2]: 4%
IC50 (Vitamin D3 receptor [3]): 3.13 nM
Drug uptake [4]: 9.5%
Activity [6]: Active
Activity [7]: Active
Activity [8]: Active
Activity [9]: Active
Activity [10]: Active
Drug uptake [13]: 6.9%
Activity [15]: Active
IC50 (Vitamin D3 receptor [16]): 1.75 nM
remaining at 24 h, 1 µM [17]: 90%
EC50 (Vitamin D3 receptor [18]): > 5.69 nM
EC50 (Vitamin D3 receptor [19]): > 1.2 nM
Activity [20]: Active
EC50 (Vitamin D3 receptor [21]): > 3.2 nM

C=C1[C@H](O)CC(=C/C=C2\CCC[C@]3(C)[C@@H]([C@H](C)CC#C[C@@H](O)C45CC6CC(CC(C6)C4)C5)CC[C@@H]23)C[C@H]1O
Emax [1]: 81%
Drug uptake [4]: 9.7%
Activity [6]: 58%
Activity [8]: 100%
Activity [9]: 30%
Activity [10]: 50%
Drug uptake [13]: 6.1%
Activity [14]: 170%
remaining at 24 h, 1 µM [17]: 43%
Activity [20]: 85%

C=C1/C(=C\C=C2/CCC[C@]3(C)[C@@H]([C@H](C)CCCC(C)(C)O)CC[C@@H]23)C[C@@H](O)C[C@@H]1O [CALCITRIOL]
Drug uptake [4]: 2.3%
Drug uptake [13]: 3.4%
metabolised at 24 h, 1 µM [22]: 30%
remaining at 24 h, 1 µM [17]: 70%
